GASC1 inh: inhibitors of human demethylase GASC-1 KDM4C. 96,000 compounds, 0.15% hits. Q9H3R0. inhibition, % at 12.5 µM. GST-KDM4C 2-372, H3K9me3 peptide, LANCE TR-FRET. AID 720574;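 active = mean replicate inhibition above about 25%, with at least 55% of replicates also reaching it, limit read from the data, passing the limit was not always enough; inconclusive = only one of those two conditions met; inactive = neither condition met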
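Material: GST-tagged GASC-1 (JMJD2C) catalytic fragment, aa 2-372 / Quantity: enzyme final amount 10 nM / Medium: HEPES buffer, pH 7.5, plus ascorbate / Doses: one test concentration per compound / Incubation: 30 min reaction, 60 min detection, RT / Measured by: LANCE TR-FRET / Read-out: inhibition from TR-FRET ratio decrease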
T cruzi growth-1: blocks T. cruzi growth in NIH3T3 culture; T. cruzi beta-gal in NIH3T3, GalScreen luminescence, 90 h; inhibition, % at 8.34 µM; 77,000 compounds, 5.9% hits; AID 624255;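 active = mean inhibition above about 93%, with at least 55% of replicates each passing it, limit read from the data, passing the limit was not always enough; inconclusive = only one of those two conditions holds; inactive = neither condition holds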
IDH1 mut inh: blocks human IDH1 R132H reductase activity | inhibition, % at 10 µM | 70,000 compounds, 0.18% hits | diaphorase/resazurin fluorescence, 60 min; in the data active = inhibition above about 34%; inconclusive = no clear call, values can overlap the other calls; inactive = below about 11%
Target sequence (O75874 whole entry R132H): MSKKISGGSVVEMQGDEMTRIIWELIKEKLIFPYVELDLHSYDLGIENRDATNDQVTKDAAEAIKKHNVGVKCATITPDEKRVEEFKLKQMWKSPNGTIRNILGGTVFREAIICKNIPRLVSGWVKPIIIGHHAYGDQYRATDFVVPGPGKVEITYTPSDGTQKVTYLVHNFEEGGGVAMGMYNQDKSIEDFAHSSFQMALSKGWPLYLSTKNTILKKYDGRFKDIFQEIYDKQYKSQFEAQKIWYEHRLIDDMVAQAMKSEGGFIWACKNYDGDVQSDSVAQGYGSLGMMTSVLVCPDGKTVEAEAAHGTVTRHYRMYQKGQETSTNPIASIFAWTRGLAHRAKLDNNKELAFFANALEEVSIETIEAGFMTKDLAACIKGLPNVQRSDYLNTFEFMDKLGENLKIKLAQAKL
T cruzi growth-2: inhibitors of T. cruzi proliferation | 5,600 compounds, 72% hits | T. cruzi beta-gal in NIH3T3, GalScreen luminescence, 90 h | shares compounds with T cruzi growth-1 | AID 651739 | inhibition, % at 8.35 µM;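 active = mean replicate inhibition above about 95% and at least 55% of replicates individually reaching it, limit read from the data; inconclusive = only one of the two criteria is met; inactive = neither criterion is met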
T cruzi growth-3: blocks T. cruzi growth in NIH3T3 host cells; inhibition, % at 2.09 µM; AID 651740; 5,600 compounds, 21% hits; T. cruzi beta-gal in NIH3T3, GalScreen luminescence, 90 h; shares compounds with T cruzi growth-1;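 active = mean inhibition above about 95%, with at least 55% of replicates also reaching it, limit read from the data; inconclusive = meets just one of the two conditions; inactive = meets neither condition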
NIH3T3 tox: cytotoxicity in mouse NIH/3T3 fibroblasts. shares compounds with T cruzi growth-1. NIH/3T3 viability, CellTiter-Glo ATP luminescence, 90 h. cytotoxicity (signal decrease), % at 8.35 µM. 5,600 compounds, 14% hits. AID 651742;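 active = mean signal decrease across replicates above about 35% based on untreated-well scatter, with enough replicates individually passing, limit read from the data; inconclusive = no rule stated though some were filed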
3T3 cytotox 2: kills mouse NIH/3T3 fibroblasts; shares compounds with T cruzi growth-1; NIH/3T3 viability, CellTiter-Glo ATP luminescence, 90 h; inhibition, % at 24.9 µM; 5,600 compounds, 56% hits;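 active = mean loss of cell viability signal at or above a set limit, and enough replicates individually reaching it; inconclusive = meets only the mean limit or only the replicate share; inactive = meets neither condition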
Hits are given with their value; - = inactive; ? = inconclusive; . = not tested or not shown; + = active, no number. Only a selection was taken, and hits are over-represented in it overall.

SMILES | GASC1 inh | T cruzi growth-1 | IDH1 mut inh | T cruzi growth-2 | T cruzi growth-3 | NIH3T3 tox | 3T3 cytotox 2
C[C@@H]1CCCCO[C@H](CN(C)Cc2ccccc2)[C@@H](C)CN([C@H](C)CO)C(=O)c2cc(NS(=O)(=O)c3ccccc3)ccc2O1 | - | - | - | . | . | . | .
CC1C=NC(S(=O)(=O)N2CC[C@H]3[C@@H](CO)N(C)c4ccc(-c5ccccc5)cc4[C@H]32)=N1 (stereo not given in full) | - | - | . | . | . | . | .
C[C@@H]1CCCCO[C@H](CN(C)S(=O)(=O)c2ccc(Cl)cc2)[C@H](C)CN([C@H](C)CO)C(=O)c2cc(N(C)C)ccc2O1 | - | 101 | - | 104 | - | - | -
Cc1n[nH]c(C)c1SCC(=O)Nc1cccc(Br)c1 | . | . | - | . | . | . | .
CCN1[C@H](C(=O)N(C)C)[C@@H](CO)[C@@H]2Cn3c(ccc(-c4cccc(C(=O)N(C)C)c4)c3=O)[C@@H]21 | - | 100 | . | - | - | - | -
COc1ccc(-c2ccc([C@H]3[C@H](CO)N4CCCCN(C(=O)c5ccc(F)cc5)C[C@@H]34)cc2)cc1 | - | - | . | . | . | . | .
COc1ccc(C#Cc2cnc3c(c2)C(=O)N([C@H](C)CO)C[C@H](C)[C@H](CN(C)Cc2cccc(C(F)(F)F)c2)O3)cc1OC | - | 127 | - | 107 | - | - | -
CCOc1ccccc1NC(=O)Cn1cnc2ccccc2c1=O | . | . | - | . | . | . | .
COc1cc(NC(=O)COc2ccc(C)c(C)c2)ccc1NC(=O)c1ccccc1Cl | . | . | - | . | . | . | .
COc1ccc(NC(=O)Nc2ccc3c(c2)C(=O)N([C@@H](C)CO)C[C@H](C)[C@@H](CN(C)C(=O)C2CCCCC2)OCCCC[C@@H](C)O3)cc1 | - | 95 | - | 104 | - | - | -
CN1[C@@H]2c3ccc(-c4cncnc4)c(=O)n3C[C@@H]2[C@@H](CO)[C@@H]1C(=O)NC1Cc2ccccc2C1 | - | + | . | - | - | - | -
COc1ccc(CN(C)C[C@@H]2OCCCC[C@@H](C)Oc3ccc(NS(=O)(=O)c4ccc(Cl)cc4)cc3C(=O)N([C@@H](C)CO)C[C@H]2C)cc1 | - | - | . | . | . | . | .
C[C@H]1CN([C@@H](C)CO)C(=O)c2cc(NS(=O)(=O)c3ccc(F)cc3)ccc2O[C@@H]1CN(C)Cc1ccc(-c2ccccc2)cc1 | - | ? | - | 106.1 | - | - | 103.1
COc1ccccc1NC(=O)N1CCCCN2[C@H](CO)[C@@H](c3ccc(C#CC4CCCC4)cc3)[C@H]2C1 | - | - | . | . | . | . | .
Cn1c(=O)c2c(nc(N3CCOCC3)n2CCCN)n(C)c1=O | . | . | - | . | . | . | .
COc1ccc(C#Cc2ccc([C@@H]3[C@H](CO)N4CCCCN(C(=O)Nc5ccc(F)cc5)C[C@@H]34)cc2)cc1 | - | 111 | . | 105 | 109 | 119 | 103
C[C@@H]1CN([C@H](C)CO)C(=O)Cc2cc(N(C)C)ccc2O[C@@H]1CN(C)C(=O)Nc1cccc2ccccc12 | - | - | . | . | . | . | .
C[C@@H]1CN([C@@H](C)CO)C(=O)c2cc(C#CCN(C)C)cnc2O[C@@H]1CN(C)Cc1ccc(-c2ccccc2)cc1 | - | 111.7 | . | 110.2 | 107.4 | 46.7 | 104.9
Cc1cc(N(CC(=O)Nc2cccc(C(F)(F)F)c2)S(C)(=O)=O)ccc1Br | . | . | - | . | . | . | .
COc1ccc(Br)cc1/C=N/NC(=O)CCCCC(=O)NO | . | . | - | . | . | . | .
COc1ccc([N+](=O)[O-])cc1NC(=O)C1(c2ccc(OC)c(OC)c2)CCCCC1 | . | . | - | . | . | . | .
C[C@@H]1CN([C@@H](C)CO)C(=O)c2cc(NC(=O)Nc3ccc(C(F)(F)F)cc3)ccc2O[C@@H](C)CCCCO[C@H]1CN(C)S(=O)(=O)c1cccs1 | - | 100.0 | . | 104.9 | 112.4 | - | -
Cc1ccc(NC(=O)COc2ccc3cc(-c4ccc(F)cc4)c(=O)oc3c2)cc1 | . | . | - | . | . | . | .
COc1ccc(CN(C)C[C@H]2OCCCC[C@@H](C)Oc3ccc(NC(=O)Nc4ccccc4)cc3C(=O)N([C@H](C)CO)C[C@H]2C)cc1 | - | - | - | . | . | . | .
Cc1ccccc1S(=O)(=O)N1[C@H](C#N)[C@@H](c2ccccc2)[C@H]1CO | - | - | . | . | . | . | .
SMILES | GASC1 inh | T cruzi growth-1 | IDH1 mut inh | T cruzi growth-2 | T cruzi growth-3 | NIH3T3 tox | 3T3 cytotox 2
C[C@H](O)C#Cc1ccc([C@H]2[C@@H](CO)N3CCCCN(S(=O)(=O)Cc4ccccc4)C[C@H]23)cc1 | - | - | . | . | . | . | .
N#C[C@H]1[C@H](c2ccc(-c3ccc(F)cc3)cc2)[C@H](CO)N1C(=O)Cc1ccccc1 | - | - | . | . | . | . | .
COc1ccc(NC(=O)COc2c(Cl)c(C)c(Cl)c(C)c2Cl)cc1[N+](=O)[O-] | . | . | - | . | . | . | .
CCC1(c2ncc[nH]2)Cc2ccccc2O1 (stereo not given) | . | . | - | . | . | . | .
COc1ccccc1C#Cc1ccc2c(c1)O[C@H](CN(C)Cc1ccncc1)[C@@H](C)CN([C@@H](C)CO)S2(=O)=O | - | 127.5 | - | - | 98.3 | 73.9 | 104.0
Cc1ccccc1S(=O)(=O)N1CC[C@@H]2[C@H]1c1cc(-c3ccccc3)ccc1N(C)[C@H]2CO | - | 97.8 | . | 107.4 | 115.0 | - | 103.3
CC(C)C#Cc1ccc2c(c1)O[C@@H](CN(C)C)[C@@H](C)CN([C@@H](C)CO)S2(=O)=O | - | . | - | . | . | . | .
COc1ccc(Cl)cc1NC(=O)CSc1nnc(-c2ccccc2)n1-c1ccc(C)cc1 | . | . | - | . | . | . | .
COc1ccc(NC(=O)Nc2ccc3c(c2)C(=O)N([C@H](C)CO)C[C@H](C)[C@H](CN(C)C(=O)Nc2ccc4c(c2)OCO4)OCCCC[C@H](C)O3)cc1 | - | ? | - | 110.9 | - | - | -
C[C@H](O)C#Cc1ccc([C@@H]2[C@@H](CO)N3CCCCN(S(=O)(=O)c4ccccc4)C[C@@H]23)cc1 | - | - | . | . | . | . | .
Cc1cc(Cl)c(S(=O)(=O)Nc2cc(Cl)ccc2Cl)cc1OCC(N)=O | . | . | - | . | . | . | .
C[C@H]1CN([C@@H](C)CO)S(=O)(=O)c2ccc(C#CC(C)(C)O)cc2O[C@H]1CN(C)Cc1ccc(F)cc1 | - | . | - | . | . | . | .
C[C@H](CO)N1C[C@H](C)[C@H](CN(C)Cc2ccc(-c3ccccc3)cc2)Oc2ccc(NS(=O)(=O)c3ccc(F)cc3)cc2C1=O | - | - | - | . | . | . | .
O=C(c1ccc(F)cc1)N1CCCCN2[C@@H](CO)[C@@H](c3ccc(-c4ccc(F)cc4)cc3)[C@@H]2C1 | . | - | . | . | . | . | .
C[C@H](CO)N1C[C@H](C)[C@H](CN(C)S(=O)(=O)c2cccs2)Oc2c(NC(=O)Nc3ccc(C(F)(F)F)cc3)cccc2C1=O | - | 103 | - | - | - | 56 | 105
COc1ccc(CCNc2cc(C)c3cccc(OC)c3n2)cc1OC | . | . | - | . | . | . | .
O=C(CSc1nnc(-c2ccccn2)n1-c1ccccc1)Nc1ccc(Br)cc1 | . | . | - | . | . | . | .
C[C@H](CO)N1C[C@H](C)[C@H](CN(C)Cc2cccc(C(F)(F)F)c2)Oc2ncc(-c3ccccc3)cc2C1=O | - | 119 | - | 99 | - | - | -
COc1ccc(S(=O)(=O)N2C[C@@H](O)COC[C@H]3O[C@@H](CC(=O)NCc4ccc(Cl)c(Cl)c4)CC[C@@H]32)cc1 | - | 118.0 | . | 107.0 | - | - | -

Assay outcomes (PubChem)
